In ChEMBL document CHEMBL1155054, “Synthesis, biological evaluation and molecular modelling of N-heterocyclic dipeptide aldehydes as selective calpain inhibitors” (Bioorg Med Chem, 2008):
The source made the active and inactive calls. The rule behind the calls is not given here. Residues, ends and D or L forms follow the SMILES beside them. *: point of attachment. Cbz = O=C(OCc1ccccc1)*

Tests used:
[1] = target: T1, Calpain-2 catalytic subunit (Homo sapiens, UniProt P17655); test: Inhibition of human CAPN2
T1 sequence (P17655 whole entry): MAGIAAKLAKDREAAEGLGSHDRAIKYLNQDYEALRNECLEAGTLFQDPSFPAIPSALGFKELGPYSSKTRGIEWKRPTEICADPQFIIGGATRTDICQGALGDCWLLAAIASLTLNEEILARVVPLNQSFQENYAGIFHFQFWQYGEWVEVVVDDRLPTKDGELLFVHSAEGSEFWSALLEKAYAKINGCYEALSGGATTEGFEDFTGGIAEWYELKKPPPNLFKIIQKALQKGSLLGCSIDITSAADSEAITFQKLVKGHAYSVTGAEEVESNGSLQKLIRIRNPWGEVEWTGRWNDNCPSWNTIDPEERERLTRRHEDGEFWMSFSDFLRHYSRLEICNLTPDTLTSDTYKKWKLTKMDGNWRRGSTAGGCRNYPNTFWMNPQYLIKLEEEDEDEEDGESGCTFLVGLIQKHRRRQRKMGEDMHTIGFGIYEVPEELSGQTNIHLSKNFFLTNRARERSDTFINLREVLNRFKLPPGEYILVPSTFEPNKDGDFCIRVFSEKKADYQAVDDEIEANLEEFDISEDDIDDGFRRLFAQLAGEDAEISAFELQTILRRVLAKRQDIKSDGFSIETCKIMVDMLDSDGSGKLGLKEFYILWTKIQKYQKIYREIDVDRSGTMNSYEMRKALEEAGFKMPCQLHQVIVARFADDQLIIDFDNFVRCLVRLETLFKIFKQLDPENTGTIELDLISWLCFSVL

[2] = Inhibition of ovine CAPN2; set-up: species or system Ovis aries
Outline: (§1)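 o-CAPN1 or o-CAPN2 partially purified from sheep lung by hydrophobic and ion-exchange chromatography, diluted in 20 mM MOPS, 2 mM EGTA, 2 mM EDTA, 0.5% β-mercaptoethanol pH 7.5. Substrate 0.0005% BODIPY-FL casein in 10 mM CaCl2; inhibitor in DMSO (2% total).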

[3] = Inhibition of ovine CAPN1; set-up: species or system Ovis aries; outline: as §1
Lens of camera-type eye = test: Protection against calcium-induced cataract in ovine lens assessed as reduction in loss of transparency at 10 uM after 44 hrs relative to control; format: functional, tissue-based; settings: Ovis aries
[4] = target: T2, Calpain-2 catalytic subunit (Sus scrofa, UniProt P43367); test: Inhibition of pig CAPN2
T2 sequence (P43367 whole entry): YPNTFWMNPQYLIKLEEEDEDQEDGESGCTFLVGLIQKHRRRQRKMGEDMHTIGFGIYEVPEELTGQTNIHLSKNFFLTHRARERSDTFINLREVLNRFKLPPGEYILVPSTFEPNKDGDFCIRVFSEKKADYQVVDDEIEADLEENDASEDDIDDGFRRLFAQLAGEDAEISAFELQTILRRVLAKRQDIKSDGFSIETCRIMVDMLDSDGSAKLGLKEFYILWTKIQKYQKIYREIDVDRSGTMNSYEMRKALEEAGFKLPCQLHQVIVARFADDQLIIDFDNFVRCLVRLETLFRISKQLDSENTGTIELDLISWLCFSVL

[5] = target: T3, Calpain-1 catalytic subunit (Sus scrofa, UniProt P35750)
T3 sequence (P35750 whole entry): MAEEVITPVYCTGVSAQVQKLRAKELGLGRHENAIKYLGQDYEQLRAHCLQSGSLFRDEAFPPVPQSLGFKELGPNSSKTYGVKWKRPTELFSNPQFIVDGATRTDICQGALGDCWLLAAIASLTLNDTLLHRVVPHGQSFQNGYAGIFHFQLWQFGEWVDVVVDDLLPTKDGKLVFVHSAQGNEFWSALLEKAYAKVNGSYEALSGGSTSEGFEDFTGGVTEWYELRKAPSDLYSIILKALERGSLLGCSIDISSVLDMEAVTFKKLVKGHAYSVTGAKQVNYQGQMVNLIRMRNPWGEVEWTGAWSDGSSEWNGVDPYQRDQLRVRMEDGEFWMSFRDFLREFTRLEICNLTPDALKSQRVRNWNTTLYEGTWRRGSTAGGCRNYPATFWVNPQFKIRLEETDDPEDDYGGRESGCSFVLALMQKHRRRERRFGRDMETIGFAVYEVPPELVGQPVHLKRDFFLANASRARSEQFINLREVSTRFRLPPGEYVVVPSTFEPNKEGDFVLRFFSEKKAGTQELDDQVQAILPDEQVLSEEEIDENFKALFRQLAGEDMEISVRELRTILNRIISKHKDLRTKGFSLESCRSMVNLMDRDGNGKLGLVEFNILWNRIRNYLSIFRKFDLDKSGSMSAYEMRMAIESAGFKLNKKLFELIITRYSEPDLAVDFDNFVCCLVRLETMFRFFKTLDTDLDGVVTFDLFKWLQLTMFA

SMILES | IC50 [2] [nM] | IC50 [3] [nM] | also measured
CC(C)[C@H](NC(=O)OCc1ccccc1)C(=O)N[C@H](C=O)Cc1ccccc1 (Cbz-Val-Phe-aldehyde) | – | – | IC50 [1]: 350 nM
CC(C)C[C@@H](C=O)NC(=O)[C@@H](NC(=O)c1cccs1)C(C)C | 100 | 680 | –
CC(C)C[C@@H](C=O)NC(=O)[C@@H](NC(=O)c1cc(C=O)c[nH]1)C(C)C | 100 | 530 | –
CC(C)C[C@@H](C=O)NC(=O)[C@@H](NS(=O)(=O)c1ccc(F)cc1)C(C)C | – | – | IC50 [4]: 78 nM; IC50 [5]: 7.5 nM
COC(=O)c1ccc(C(=O)N[C@H](C(=O)N[C@H](C=O)CC(C)C)C(C)C)[nH]1 | 140 | 290 | –
Cc1ccc(C(=O)N[C@H](C(=O)N[C@H](C=O)CC(C)C)C(C)C)[nH]1 | 110 | 340 | –
CC(C)C[C@@H](C=O)NC(=O)[C@@H](NC(=O)c1ccco1)C(C)C | 135 | 790 | –
CC(C)C[C@@H](C=O)NC(=O)[C@@H](NC(=O)c1ccc[nH]1)C(C)C | 315 | 650 | –

Now from value to molecule, other results behind:

IC50 [2] [nM] | IC50 [3] [nM] | SMILES | also measured
150 | 150 | CC(C)C[C@@H](C=O)NC(=O)[C@@H](NC(=O)c1ccc(C=O)n1C)C(C)C | –
25 | 290 | CC(C)C[C@@H](C=O)NC(=O)[C@@H](NC(=O)c1ccc(C=O)[nH]1)C(C)C | Activity (Lens of camera-type eye): Active
85 | 440 | CC(C)C[C@@H](C=O)NC(=O)[C@@H](NC(=O)c1ccc(C=O)s1)C(C)C | –
100 | 960 | CC(C)C[C@@H](C=O)NC(=O)[C@@H](NC(=O)c1ccc(C=O)o1)C(C)C | –
